The values that follow come from ChEMBL document CHEMBL4680120, “Novel anti-Alzheimer phenol-lipoyl hybrids: Synthesis, physico-chemical characterization, and biological evaluation” (Eur J Med Chem, 2020).

Data set [1] can be described thus: Solubility of compound in water by HPLC analysis. Format: physicochemical.
Data set [2] is described as follows: Stability in simulated gastric fluid at pH 1.2 assessed as relative difference measured after 60 mins in presence of pepsin by HPLC analysis. Format: ADME. As to conditions: isolated protein, pH 1.2, 1 h. In outline: (§1)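 Incubation in simulated gastric fluid (pH 1.2, pepsin) or simulated intestinal fluid (pH 6.8, pancreatin). Aliquots deproteinized with ice-cold acetonitrile, centrifuged at 4°C and 12000 rpm for 10 min, filtered, analyzed by HPLC. RD% = (Ci − Cf)/Ci × 100. Stable if RD < 5%. Means of three experiments.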

A short description of data set [3]: Stability in simulated intestinal fluid at pH 6.8 assessed as relative difference measured after 15 mins in presence of pancreatin by HPLC analysis. Format: ADME. As to conditions: simulated gi fluid, pH 6.8, 0.25 h. In outline:
as §1

Data set [4] in a line: Stability in simulated intestinal fluid at pH 6.8 assessed as relative difference measured after 30 mins in presence of pancreatin by HPLC analysis. Format: ADME. As to conditions: simulated gi fluid, pH 6.8, 0.5 h. In outline: as §1
Data set [5] in a line: Stability in simulated intestinal fluid at pH 6.8 assessed as relative difference measured after 60 mins in presence of pancreatin by HPLC analysis. Format: ADME. As to conditions: simulated gi fluid, pH 6.8, 1 h. In outline:
as §1

Data set [6] is described as follows: Stability in simulated intestinal fluid at pH 6.8 assessed as relative difference measured after 120 mins in presence of pancreatin by HPLC analysis. Format: ADME. The following applies: simulated gi fluid, pH 6.8, 2 h. The gist of the method: as §1
Data set [7] is described as follows: Stability in simulated intestinal fluid at pH 6.8 assessed as relative difference measured after 180 mins in presence of pancreatin by HPLC analysis. Format: ADME. The following applies: simulated gi fluid, pH 6.8, 3 h. In outline: as §1
Data set [8] can be described thus: Half life in human plasma by HPLC analysis. Format: ADME, cell-free. In outline:
(§2)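 Compound stock added to human plasma pre-warmed to 37°C and diluted with 0.02 M phosphate buffer (pH 7.4) to 80% plasma. 100 μL samples taken over time, quenched with 200 μL cold acetonitrile, centrifuged, and supernatant analyzed by HPLC. t½ and kobs are means of three experiments.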

Data set [9] in a line: Stability in human plasma assessed as observed rate constant by HPLC analysis. Format: ADME, cell-free. In outline: as §2
Data set [10] relates to SH-SY5Y. Put plainly: Neuroprotective activity against amyloid beta (1 to 42)-induced toxicity in human SH-SY5Y cells assessed as increase in cell viability at 1 to 250 mg/l measured after 48 hrs by MTT assay. Format: functional, cell-based. As to conditions: dose 1-250 mg/L. In outline: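 SH-SY5Y cells grown in DMEM/F12 with 10% FBS and differentiated with retinoic acid (10 μM), seeded at 1×10^4 per well and cultured 24 h. Cells were given hybrids at 1–250 mg/L with or without Aβ1-42 (20 μM) for 48 h. MTT (5 mg/mL) added for 4 h at 37°C, DMSO solubilization, read at 570/630 nm. LDH read at 450 nm. Five independent experiments.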

For data set [11], the system named is SH-SY5Y. The data set can be described thus: Neuroprotective activity against amyloid beta (1 to 42)-induced apoptosis in human SH-SY5Y cells assessed as late apoptotic cells at IC50 measured after 48 hrs by Annexin-V/Propidium iodide staining based flow cytometry (reference value: 33.72%). Format: functional. On the technique in general: In flow cytometry, cells or beads pass a laser one at a time.

Data set [12] has as its system SH-SY5Y. The data set can be described thus: Neuroprotective activity against amyloid beta (1 to 42)-induced toxicity in human SH-SY5Y cells assessed as decrease in […] mRNA expression at IC50 measured after 48 hrs by SYBR green dye based RT-qPCR analysis. Format: functional, cell-based. The gist of the method:
(§3)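 Differentiated SH-SY5Y cells in 6-well plates treated 48 h with Aβ1-42 (20 μM) with or without hybrid. mRNA of AD-related genes measured by RT-qPCR, normalized to β-actin. Expressed as fold change versus untreated cells. Triplicate experiments.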
(Quantitative PCR measures a nucleic acid by following its amplification.)

For data set [13], the system named is SH-SY5Y. The data set can be described thus: Neuroprotective activity against amyloid beta (1 to 42)-induced toxicity in human SH-SY5Y cells assessed as decrease in APH1alpha mRNA expression at IC50 measured after 48 hrs by SYBR green dye based RT-qPCR analysis. Format: functional, cell-based. The gist of the method:
as §3

Data set [14] has as its system SH-SY5Y. The data set can be described thus: Neuroprotective activity against amyloid beta (1 to 42)-induced toxicity in human SH-SY5Y cells assessed as decrease in PSENEN mRNA expression at IC50 measured after 48 hrs by SYBR green dye based RT-qPCR analysis. Format: functional, cell-based. In outline:
as §3

The subject of data set [15] is Erythrocyte. Put plainly: Cytoprotective activity against H2O2-induced oxidative damage in human RBC assessed as recovery of H2O2-induced cell death at 50 to 100 uM measured after 72 hrs by MTT assay relative to control. The following applies: dose 50-100 µM. Format: functional. In general terms: Formazan colour is commonly taken as a measure of viable cells.
Data set [16] is described as follows: Stability in simulated intestinal fluid at pH 6.8 assessed as hydrolysis measured immediately in presence of pancreatin by HPLC analysis. Format: ADME. As to conditions: simulated gi fluid. The gist of the method:
as §1

Data set [17] has as its system Erythrocyte. Put plainly: Cytoprotective activity against H2O2-induced oxidative damage in human RBC assessed as restoration of antioxidant activity at 50 to 100 uM measured after 72 hrs by TAC assay relative to control. As to conditions: dose 50-100 µM. Format: functional.

≈ marks a conversion by molar mass, not a printed value. Calls of active or inactive are those of the source. The calls are words filed in the database; no cut-off is given here.

One may read the solubility as the concentration that dissolves in the medium under given conditions. The half-life is the time in which the quantity being followed falls by half. Lower therefore signals fast loss.

In data set [1], `COc1cc(/C=C/C(=O)NCCCNC(=O)CCCCC2CCSS2)ccc1O` (stereo unspecified) showed a solubility of 49 µg/mL (≈ 112 µM). Also, the “fold change (FC)” value in data set [2] is 1.78%; in data set [3] it was 0.54%; in data set [4], 0.86%; in data set [5], 1.04%; in data set [6] it was 2.5%; in data set [7], 3.46%. Moreover, the half-life in data set [8] was 72.4 h. Further, the K in [9] was 0.01 h⁻¹. The result in data set [10], in data set [12], in [13] and in data set [14] was Active. In addition, the Activity in data set [11] was 9.97%; in [15], 0.5%.
In the case of `O=C(CCCCC1CCSS1)NCCCCCOC(=O)Cc1ccc(O)c(O)c1` (stereo unspecified), in data set [2], the “fold change (FC)” value is recorded as 100%. For the same molecule, in [16], the Stabilty result was “Unstable”. In addition, the half-life in data set [8] was 0.03 h. Further, in [9], the K stood at 20.56 h⁻¹. For the same molecule, the result in data set [10], in [12], in data set [13] and in data set [14] was Active. For the same molecule, the figures for the Activity in data set [11], in [15] and in data set [17] were 9.69%, 0.5% and 79.2%, respectively.
